Legend:
Homo sapiens [1] = species: Homo sapiens; experiment: Mean of rate of formation in all human liver microsomes.; format: functional, organism-based; design: unit not given here
Procedure, shortened: (§1)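 Human liver microsomes from frozen bank tissue, washed and resuspended in 100 mM potassium phosphate/20% glycerol/1 mM EDTA, pH 7.4. Incubated with (1'R)- or (1'S)-bufuralol 200 μM, 3 mg protein, NADP+ 1 mM, glucose 6-phosphate 20 mM, MgCl2 10 mM, G6PDH 5 units, 0.20 M phosphate pH 7.4, 37 °C, 30 min. Benzylic alcohols derivatized with (R)-PEIC, reversed-phase HPLC at 248 nm against internal standard, calibration 2-10 μg.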

Homo sapiens [2] = species: Homo sapiens; experiment: Compound was tested for the rate of formation in human liver microsomes 108; format: functional; procedure, shortened: as §1
Homo sapiens [3] = species: Homo sapiens; experiment: Compound was tested for the rate of formation in human liver microsomes 112; format: functional; procedure, shortened: as §1
Homo sapiens [4] = species: Homo sapiens; experiment: Compound was tested for the rate of formation in human liver microsomes 114; format: functional; procedure, shortened: as §1
Homo sapiens [5] = species: Homo sapiens; experiment: Compound was tested for the rate of formation in human liver microsomes 116; format: functional; procedure, shortened: as §1
Rattus norvegicus = species: Rattus norvegicus; experiment: Compound was tested for the rate of formation in rat liver microsomes; format: functional
Procedure, shortened: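 Liver microsomes from male Sprague-Dawley rats (~150 g) prepared at 0-4 °C. Incubated with (1'R)- or (1'S)-bufuralol 200 μM, 3 mg protein, NADP+ 1 mM, glucose 6-phosphate 20 mM, MgCl2 10 mM, G6PDH 5 units, 0.20 M phosphate pH 7.4, 37 °C, 30 min. Alcohol diastereomers derivatized with (R)-PEIC, reversed-phase HPLC at 248 nm against internal standard, calibration 10-60 μg.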

Row | Compound | Mean (Homo sapiens [1]) | Rate of formation (pM min-1 (mg of protein)-1) (Homo sapiens [2]) | Rate of formation (pM min-1 (mg of protein)-1) (Homo sapiens [3]) | Rate of formation (pM min-1 (mg of protein)-1) (Homo sapiens [4]) | Rate of formation (pM min-1 (mg of protein)-1) (Homo sapiens [5]) | Rate of formation (pM min-1 (mg of protein)-1) (Rattus norvegicus)
1 | C[C@H](O)c1cccc2cc([C@@H](O)CNC(C)(C)C)oc12 | 66.6 | 101 | 32 | 58.8 | 74.9 | 96.1
2 | C[C@H](O)c1cccc2cc([C@H](O)CNC(C)(C)C)oc12 | 266 | 363 | 136 | 211 | 355 | 500
3 | C[C@@H](O)c1cccc2cc([C@H](O)CNC(C)(C)C)oc12 | 66.5 | 74.5 | 54.5 | 61.7 | 75.3 | 2270
4 | C[C@@H](O)c1cccc2cc([C@@H](O)CNC(C)(C)C)oc12 | 70.2 | 86.5 | 48.9 | 62.1 | 83.3 | 741

Reference: ChEMBL document CHEMBL1125776, “Enantioselective and diastereoselective hydroxylation of bufuralol. Absolute configuration of the 7-(1-hydroxyethyl)-2-[1-hydroxy-2-(tert-butylamino)ethyl]benzofurans, the benzylic hydroxylation metabolites” (J Med Chem, 1991)
